ChEMBL document CHEMBL4689842, “EUbOPEN Chemogenomics Library wave 1” (2021)

Tested on: U2OS
Assay: Multiplex assay against U2OS
Type: toxicity, cell-based
Details: human
Procedure, shortened: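 With compound added, live cells were imaged on a CQ1 microscope at 37°C and 5% CO2; staining with Hoechst33342, BioTracker Green Microtubule Cytoskeleton Dye, MitoTracker Red and Annexin V Alexa Fluor 680 had been done at seeding. The CellPathfinder machine-learning gating scheme split cells into Hoechst high-intensity objects or normal cells, normal cells into healthy, pyknosed or fragmented nuclei, and pyknosed cells into mitotic or apoptotic. The tubulin, mitochondrial-mass and membrane-permeability phenotypes are per cents of healthy-nucleus cells.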

[1] = 12 h, 1 µM, compound concentration 1 uM, replicate 1
[2] = 12 h, 1 µM, compound concentration 1 uM, replicate 2
[3] = 12 h, 10 µM, compound concentration 10 uM, replicate 1
[4] = 12 h, 10 µM, compound concentration 10 uM, replicate 2
[5] = 24 h, 1 µM, compound concentration 1 uM, replicate 1
[6] = 24 h, 1 µM, compound concentration 1 uM, replicate 2
[7] = 24 h, 10 µM, compound concentration 10 uM, replicate 1
[8] = 24 h, 10 µM, compound concentration 10 uM, replicate 2
[9] = 48 h, 1 µM, compound concentration 1 uM, replicate 1
[10] = 48 h, 1 µM, compound concentration 1 uM, replicate 2
[11] = 48 h, 10 µM, compound concentration 10 uM, replicate 1
[12] = 48 h, 10 µM, compound concentration 10 uM, replicate 2

COc1ccccc1CN[C@H]1C2CCN(CC2)[C@H]1C(c1ccccc1)c1ccccc1 [CP-96345]
Population Apoptotic (%) [1]: 22% | Population Fragmented Nuclei (%) [1]: 14% | Population Healthy Nuclei (%) [1]: 71% | Population Hoechst High Intensity Objects (%) [1]: 11% | Population Membrane Permeable-Phenotype (%) [1]: 8% | Population Mitochondria Different-Phenotype (%) [1]: 20% | Population Mitotic Cells (%) [1]: 77% | Population Normal (%) [1]: 88% | Population Pyknosed Nuclei (%) [1]: 14% | Population Tubulin-Different-Phenotype (%) [1]: 16% | Total Cell Count [1]: 136 | Population Apoptotic (%) [2]: 66% | Population Fragmented Nuclei (%) [2]: 4% | Population Healthy Nuclei (%) [2]: 92% | Population Hoechst High Intensity Objects (%) [2]: 0% | Population Membrane Permeable-Phenotype (%) [2]: 4% | Population Mitochondria Different-Phenotype (%) [2]: 7% | Population Mitotic Cells (%) [2]: 33% | Population Normal (%) [2]: 100% | Population Pyknosed Nuclei (%) [2]: 3% | Population Tubulin-Different-Phenotype (%) [2]: 8% | Total Cell Count [2]: 90 | Population Apoptotic (%) [3]: 51% | Population Fragmented Nuclei (%) [3]: 10% | Population Healthy Nuclei (%) [3]: 65% | Population Hoechst High Intensity Objects (%) [3]: 6% | Population Membrane Permeable-Phenotype (%) [3]: 7% | Population Mitochondria Different-Phenotype (%) [3]: 87% | Population Mitotic Cells (%) [3]: 48% | Population Normal (%) [3]: 93% | Population Pyknosed Nuclei (%) [3]: 24% | Population Tubulin-Different-Phenotype (%) [3]: 84% | Total Cell Count [3]: 127 | Population Apoptotic (%) [4]: 50% | Population Fragmented Nuclei (%) [4]: 2% | Population Healthy Nuclei (%) [4]: 86% | Population Hoechst High Intensity Objects (%) [4]: 3% | Population Membrane Permeable-Phenotype (%) [4]: 1% | Population Mitochondria Different-Phenotype (%) [4]: 45% | Population Mitotic Cells (%) [4]: 50% | Population Normal (%) [4]: 96% | Population Pyknosed Nuclei (%) [4]: 10% | Population Tubulin-Different-Phenotype (%) [4]: 26% | Total Cell Count [4]: 77 | Population Apoptotic (%) [5]: 45% | Population Fragmented Nuclei (%) [5]: 12% | Population Healthy Nuclei (%) [5]: 79% | Population Hoechst High Intensity Objects (%) [5]: 7% | Population Membrane Permeable-Phenotype (%) [5]: 6% | Population Mitochondria Different-Phenotype (%) [5]: 13% | Population Mitotic Cells (%) [5]: 54% | Population Normal (%) [5]: 92% | Population Pyknosed Nuclei (%) [5]: 7% | Population Tubulin-Different-Phenotype (%) [5]: 7% | Total Cell Count [5]: 154 | Population Apoptotic (%) [6]: 54% | Population Fragmented Nuclei (%) [6]: 4% | Population Healthy Nuclei (%) [6]: 85% | Population Hoechst High Intensity Objects (%) [6]: 2% | Population Membrane Permeable-Phenotype (%) [6]: 1% | Population Mitochondria Different-Phenotype (%) [6]: 4% | Population Mitotic Cells (%) [6]: 45% | Population Normal (%) [6]: 97% | Population Pyknosed Nuclei (%) [6]: 9% | Population Tubulin-Different-Phenotype (%) [6]: 17% | Total Cell Count [6]: 114 | Population Apoptotic (%) [7]: 75% | Population Fragmented Nuclei (%) [7]: 18% | Population Healthy Nuclei (%) [7]: 59% | Population Hoechst High Intensity Objects (%) [7]: 8% | Population Membrane Permeable-Phenotype (%) [7]: 6% | Population Mitochondria Different-Phenotype (%) [7]: 90% | Population Mitotic Cells (%) [7]: 25% | Population Normal (%) [7]: 91% | Population Pyknosed Nuclei (%) [7]: 22% | Population Tubulin-Different-Phenotype (%) [7]: 69% | Total Cell Count [7]: 157 | Population Apoptotic (%) [8]: 40% | Population Fragmented Nuclei (%) [8]: 2% | Population Healthy Nuclei (%) [8]: 81% | Population Hoechst High Intensity Objects (%) [8]: 1% | Population Membrane Permeable-Phenotype (%) [8]: 2% | Population Mitochondria Different-Phenotype (%) [8]: 31% | Population Mitotic Cells (%) [8]: 60% | Population Normal (%) [8]: 98% | Population Pyknosed Nuclei (%) [8]: 16% | Population Tubulin-Different-Phenotype (%) [8]: 14% | Total Cell Count [8]: 92 | Population Apoptotic (%) [9]: 80% | Population Fragmented Nuclei (%) [9]: 7% | Population Healthy Nuclei (%) [9]: 85% | Population Hoechst High Intensity Objects (%) [9]: 3% | Population Membrane Permeable-Phenotype (%) [9]: 2% | Population Mitochondria Different-Phenotype (%) [9]: 9% | Population Mitotic Cells (%) [9]: 20% | Population Normal (%) [9]: 96% | Population Pyknosed Nuclei (%) [9]: 6% | Population Tubulin-Different-Phenotype (%) [9]: 5% | Total Cell Count [9]: 227 | Population Apoptotic (%) [10]: 62% | Population Fragmented Nuclei (%) [10]: 5% | Population Healthy Nuclei (%) [10]: 89% | Population Hoechst High Intensity Objects (%) [10]: 0% | Population Membrane Permeable-Phenotype (%) [10]: 4% | Population Mitochondria Different-Phenotype (%) [10]: 12% | Population Mitotic Cells (%) [10]: 37% | Population Normal (%) [10]: 99% | Population Pyknosed Nuclei (%) [10]: 4% | Population Tubulin-Different-Phenotype (%) [10]: 21% | Total Cell Count [10]: 164 | Population Apoptotic (%) [11]: 74% | Population Fragmented Nuclei (%) [11]: 17% | Population Healthy Nuclei (%) [11]: 58% | Population Hoechst High Intensity Objects (%) [11]: 4% | Population Membrane Permeable-Phenotype (%) [11]: 11% | Population Mitochondria Different-Phenotype (%) [11]: 78% | Population Mitotic Cells (%) [11]: 25% | Population Normal (%) [11]: 95% | Population Pyknosed Nuclei (%) [11]: 23% | Population Tubulin-Different-Phenotype (%) [11]: 55% | Total Cell Count [11]: 194 | Population Apoptotic (%) [12]: 33% | Population Fragmented Nuclei (%) [12]: 9% | Population Healthy Nuclei (%) [12]: 80% | Population Hoechst High Intensity Objects (%) [12]: 1% | Population Membrane Permeable-Phenotype (%) [12]: 6% | Population Mitochondria Different-Phenotype (%) [12]: 14% | Population Mitotic Cells (%) [12]: 66% | Population Normal (%) [12]: 98% | Population Pyknosed Nuclei (%) [12]: 10% | Population Tubulin-Different-Phenotype (%) [12]: 13% | Total Cell Count [12]: 146
